The format of this data set is in vivo, Wistar rats. To be noted: for Detection in rat plasma samples over the sampling period (LC-MS/MS quantitation): concentrations lower than LLOQ. An outline of the steps: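 Male Wistar rats (200 ± 20 g) were acclimated 7 days with food and water ad libitum. Crude extract, predissolved in 0.5% DMSO and dispersed in 5 mg/mL sodium carboxymethylcellulose, was given intragastrically at 200 mg/kg. Heparinized blood was taken on ice at 0–24 h (12 points) and spun; plasma was held at −20 °C. Plasma (100 μL) plus IS was extracted with ethyl acetate, then 14 bufadienolides quantified by UHPLC-MS/MS against LLOQ.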

The mark [1] stands for this setting: intragastric crude VB extract 200 mg/kg.
Where [2] appears, read: male, Wistar, rat, plasma, po, 200 mg/kg.
Setting [3] is: rat plasma, intragastric crude VB extract 200 mg/kg, n=4.

Molecules are shown by their SMILES. Like-named read-outs stand apart in the source and are kept apart here.

Regarding `C[C@]12CC[C@H]3[C@@H](CC[C@@H]4C[C@@H](O)CC[C@@]43C=O)[C@]13O[C@@H]3CC2c1ccc(=O)oc1` (stereo partly drawn) [CS16, resibufagin], the “Detection in rat plasma samples over the sampling period (LC-MS/MS quantitation)” value under setting [1] is “not detected”.

By AUC(0-t) is commonly meant exposure summed from dosing to a finite time, without extrapolation to infinity. Low values mean low exposure, high ones high exposure. The term Cmax denotes the highest concentration seen after dosing. In general, MRT last refers to the average time that molecules of a dose stay in the body. For orientation: Tmax means the time from dosing to the highest level. Usually half-life stands for the time in which the quantity being followed falls by half. Lower therefore signals fast loss. As for `C[C@]12CC[C@H](O)C[C@H]1CC[C@@H]1[C@@H]2[C@H](O)C[C@]2(C)[C@@H](c3ccc(=O)oc3)CC[C@]12O` [CS36, gamabufotalin], under setting [2], the area under the curve AUC(0-t) came to 223 ± 11.3 ng·h/mL, the concentration peaked (Cmax) at 84.4 ± 4 ng/mL, the MRT last is 2.5 ± 0.603 h and the time to peak (Tmax) came to 0.812 ± 0.125 h. Under setting [2], the half-life was 2.82 ± 1.27 h.

As to `C[C@]12CC[C@H](O)C[C@H]1CC[C@@H]1[C@@H]2CC[C@]2(C)[C@@H](c3ccc(=O)oc3)C[C@H]3O[C@]132` [CS22, resibufogenin], under setting [2], the AUC(0-t) turned out to be 4.53 ± 0.701 ng·h/mL, the Cmax came to 3.79 ± 3.78 ng/mL, the MRT last is 0.836 ± 0.141 h and the Tmax came out at 0.333 ± 0.204 h. For the same compound, the half-life under setting [2] is 1.2 ± 0.477 h.

`C[C@]12CC[C@H]3[C@@H](CC[C@]4(O)C[C@@H](O)CC[C@]34C=O)[C@@]1(O)CC[C@@H]2c1ccc(=O)oc1` [CS04, hellebrigenin]: under setting [3], the “AUC(0-t)” value came to 104.246 ± 20.661 ng·h/mL, the Cmax came out at 13.35 ± 2.243 ng/mL, the “MRT(0-t)” value is recorded as 6.478 ± 1.035 h and the time to peak (Tmax) is given as 1.438 ± 0.657 h. This compound displayed a t1/2 under setting [3] of 4.884 ± 2.116 h.

Regarding `C[C@]12CC[C@H](O)C[C@@]1(O)CC[C@@H]1[C@@H]2CC[C@]2(C)[C@@H](c3ccc(=O)oc3)CC[C@]12O` [CS14, telocinobufagin], under setting [2], the AUC(0-t) was determined as 7.22 ± 0.428 ng·h/mL, the Cmax came out at 4.84 ± 1.09 ng/mL, the MRT last was found to be 0.932 ± 0.129 h and the Tmax came to 0.521 ± 0.315 h. This compound also had a half-life under setting [2] of 1.88 ± 1.19 h.

`CC(=O)O[C@H]1[C@H]2O[C@]23[C@@H]2CC[C@@H]4C[C@@H](O)CC[C@]4(C)[C@H]2CC[C@]3(C)[C@H]1c1ccc(=O)oc1` [CS23, cinobufagin]: under setting [2], the exposure AUC(0-t) was 5.2 ± 2.83 ng·h/mL, the Cmax worked out at 7.29 ± 10.4 ng/mL, the MRT last turned out to be 0.913 ± 0.23 h and the Tmax amounted to 0.833 ± 0.825 h. For the same compound, the half-life under setting [2] was 1.32 ± 0.526 h.

As to `CC(=O)O[C@H]1[C@H]2O[C@]23[C@@H]2CC[C@]4(O)C[C@@H](O)CC[C@]4(C)[C@H]2CC[C@]3(C)[C@H]1c1ccc(=O)oc1` [CS19, cinobufotalin], the “Detection in rat plasma samples over the sampling period (LC-MS/MS quantitation)” value under setting [1] was “not detected”.

For the compound `CC(=O)O[C@H]1[C@H]2O[C@]23[C@@H]2CC[C@@H]4C[C@@H](O)CC[C@]4(C=O)[C@H]2CC[C@]3(C)[C@H]1c1ccc(=O)oc1` [CS17, 19-oxocinobufagin], the “Detection in rat plasma samples over the sampling period (LC-MS/MS quantitation)” value under setting [1] is given as “not detected”.

As to `C[C@]12CC[C@H](O)C[C@H]1CC[C@@H]1[C@@H]2CC[C@]2(C)[C@@H](c3ccc(=O)oc3)[C@@H](O)[C@H]3O[C@]132` [CS30, desacetylcinobufagin], under setting [2], the exposure AUC(0-t) was determined as 104 ± 6.06 ng·h/mL, the Cmax is 24.1 ± 2.27 ng/mL, the MRT last was 4.67 ± 1.01 h and the Tmax turned out to be 0.875 ± 0.25 h. Further, the half-life under setting [2] is 10.8 ± 5.24 h.

As to `C[C@]12CC[C@H](O)C[C@H]1CC[C@@H]1[C@@H]2CC[C@]2(C)[C@@H](c3ccc(=O)oc3)CC[C@]12O` [CS21, bufalin], under setting [2], the AUC(0-t) was 17 ± 1.76 ng·h/mL, the highest concentration (Cmax) stood at 7.08 ± 1.85 ng/mL, the mean residence time MRT last was determined as 1.48 ± 0.115 h and the Tmax came out at 0.396 ± 0.292 h. Under setting [2], this compound gave a half-life of 1.77 ± 0.821 h.

In the case of `CC(=O)O[C@H]1C[C@]2(O)[C@@H]3CC[C@@H]4C[C@@H](O)CC[C@]4(C)[C@H]3CC[C@]2(C)[C@H]1c1ccc(=O)oc1` [CS15, bufotalin], the “Detection in rat plasma samples over the sampling period (LC-MS/MS quantitation)” value under setting [1] is “not detected”.

On to `CC(=O)O[C@H]1[C@H]2O[C@]23[C@@H]2CC[C@]4(O)C[C@@H](O)CC[C@]4(C=O)[C@H]2CC[C@]3(C)[C@H]1c1ccc(=O)oc1` [CS11, 19-oxocinobufotalin], for which, under setting [3], the “AUC(0-t)” value was 3.669 ± 0.511 ng·h/mL, the Cmax is 2.752 ± 0.814 ng/mL, the “MRT(0-t)” value came to 0.942 ± 0.05 h and the Tmax is on record as 0.562 ± 0.239 h. Besides, the t1/2 under setting [3] is 2.614 ± 2.802 h.

In the case of `C[C@]12CC[C@H](O)C[C@H]1CC[C@@H]1[C@@H]2C(=O)[C@H](O)[C@]2(C)[C@@H](c3ccc(=O)oc3)CC[C@]12O` [CS01, pseudobufarenogin], under setting [3], the “AUC(0-t)” value is 276.956 ± 60.642 ng·h/mL, the Cmax came to 67.225 ± 14.218 ng/mL, the “MRT(0-t)” value turned out to be 4.614 ± 0.481 h and the Tmax was 0.75 ± 0 h. Under setting [3], this compound yielded a t1/2 of 3.944 ± 1.276 h.

Regarding `C[C@]12CC[C@H](O)C[C@H]1CC[C@@H]1[C@@H]2[C@H](O)C(=O)[C@]2(C)[C@@H](c3ccc(=O)oc3)CC[C@]12O` [CS03, arenobufagin], under setting [3], the “AUC(0-t)” value stood at 1487.316 ± 407.361 ng·h/mL, the maximum concentration (Cmax) came to 466.5 ± 116.920 ng/mL, the “MRT(0-t)” value came out at 3.338 ± 1.011 h and the Tmax was found to be 0.938 ± 0.125 h. The compound also gave a t1/2 under setting [3] of 4.537 ± 2.442 h.
